Source: PubChem BioAssay (several laboratories)
A selection: hits, their analogues and other compounds. The true share with any hit is near 1.2%.
Runt-SMMHC FRET = blocks binding of human RUNX1 Runt domain to CBFb-SMMHC; Q01196+Q13951; Cerulean-Runt/Venus-CBFb-SMMHC FRET ratio 530/480, 1 h; inhibition, % at 20 µM; 0.74% of 220,000 active; AID 1434;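 active means mean inhibition across duplicate retests at 20 µM reaching about 50%, limit read from the data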;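 further: 0% = DMSO wells and 100% = wells with excess untagged CBFb-SMMHC; inhibitors lower the FRET ratio by blocking Runt binding to CBFb-SMMHC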
Target sequence (Q01196 whole entry, looked up, the tested form may be a part): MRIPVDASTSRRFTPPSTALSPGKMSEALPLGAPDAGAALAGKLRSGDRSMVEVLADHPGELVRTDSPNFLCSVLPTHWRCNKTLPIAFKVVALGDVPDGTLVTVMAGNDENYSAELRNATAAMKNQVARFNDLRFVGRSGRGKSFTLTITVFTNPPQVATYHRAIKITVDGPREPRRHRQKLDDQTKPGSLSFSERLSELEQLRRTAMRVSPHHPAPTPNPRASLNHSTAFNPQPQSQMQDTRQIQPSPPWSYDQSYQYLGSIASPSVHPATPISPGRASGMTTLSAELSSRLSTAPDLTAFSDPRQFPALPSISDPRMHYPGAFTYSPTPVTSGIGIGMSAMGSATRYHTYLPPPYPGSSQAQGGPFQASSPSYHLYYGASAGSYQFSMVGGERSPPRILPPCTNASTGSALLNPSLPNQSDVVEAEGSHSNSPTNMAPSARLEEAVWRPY
Target sequence (Q13951 whole entry, looked up, the tested form may be a part): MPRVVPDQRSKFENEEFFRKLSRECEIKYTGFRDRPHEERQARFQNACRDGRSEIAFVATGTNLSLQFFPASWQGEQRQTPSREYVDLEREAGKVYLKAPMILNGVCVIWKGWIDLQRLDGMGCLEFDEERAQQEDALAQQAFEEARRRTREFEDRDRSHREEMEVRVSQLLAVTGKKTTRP
RanGTP-Imp inh = disruptors of Ran-importin-beta complex formation – biochemical, FRET, CFP-Ran, YFP-importin-beta, homogeneous, primary screen | cell-free CFP-Ran/YFP-importin-beta FRET ratio | inhibition, % (no concentration beside the values) | 1.1% of 300,000 active | AID 2216;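 active means more than half of the replicate wells show a fall in the fluorescence ratio signal beyond about 16%, limit read from the data, passing the limit was not always enough; inconclusive means exactly half of the replicate wells pass the set limit; inactive means fewer than half of replicates pass the limit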;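 further: 0% = DMSO wells and 100% = Ran loaded with GDP instead of GTP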
Runt-CBFb FRET = Runt domain-CBFb interaction inhibition; inhibition, % at 20 µM; AID 1496; 0.46% of 220,000 active; Cerulean-Runt/Venus-CBFb FRET ratio 530/480, 1 h;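 active means inhibition over about 50% at 20 µM in the single-dose screen, limit read from the data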;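 further: 0% = DMSO wells and 100% = excess unlabeled CBFb competitor control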
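Assay system: Cerulean-Runt domain / Medium: Tris 50 mM pH 7.5, KCl, K2SO4, 0.01% BSA / Timing: protein complex preformed 1 h, compound exposure 1 h, room temperature, dark / Measured by: FRET, excitation 422 nm, emission at 530 and 480 nm / Evaluation: loss of energy transfer signal / Control set: 5 µM unlabeled CBFb as full-inhibition high control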
CaV13 FRET inh = Disruptors of the CACNA1D IQ motif to Ca2+-dependent inactivation inhibitor domain association, primary screening, Förster resonance energy transfer in intact living …; HEK cells, CFP/YFP FRET ICDI-IQ, plate reader, 10 min; percent FRET-ratio fall versus neutral wells; inhibition, % at 12.3 µM; 0.098% of 340,000 active; AID 743397;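 active means mean replicate inhibition of at least 30% and at least 1% of replicates passing that level; inconclusive means only one of the two criteria is met; inactive means neither criterion is met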;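 further: 0% = median of the neutral control wells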
* hit, by the source's call; ? = inconclusive; . = no result given; + = active, no number.

SMILES	Runt-SMMHC FRET	RanGTP-Imp inh	Runt-CBFb FRET	CaV13 FRET inh
Cc1cc(-n2c(C)cc(C(=O)CSc3ncnc4ccccc34)c2C)no1	110*	0	34	-4
O=C(O)c1ccccc1C(=O)N(c1ccccc1)c1ccccc1	.	31*	.	-6
CN1CCCC1CCNc1ccc2c(=O)c3ccccc3oc2c1 (centres undefined)	.	49*	.	-6
CC1(C)OC(=O)C(=CNNc2c(Cl)cc(Cl)cc2Cl)C(=O)O1	0	0	0	-2
O=C(NCc1ccccc1Br)c1ccncc1	.	-4	.	.
COC(=O)c1scc2c(=O)cc(C(F)(F)F)[nH]c12	84*	117*	10	1
Cc1cccc(C(=O)NCCNc2nc3cc(C)c(C)cc3cc2C)c1	-1	3	-2	-5
Nc1ccc2nc(-c3ccccc3)cnc2c1	.	-47	.	+
C[C@H](NC(=O)c1ncn2c1C(=O)NC[C@H]2C)C(=O)OC(C)(C)C	.	.	.	-5
Cc1ccc(-c2ccc(S(=O)(=O)Nc3cccnc3)cc2)cc1	.	1	.	-3
CCOC(=O)c1c(/N=C/C2=C(O)CC(C)(C)CC2=O)sc(C(C)=O)c1C	-2	5	4	-1
CCOC(=O)Cc1c(C)c2ccc(N(CC)CC)cc2oc1=O	46	130*	10	6
N#Cc1cc(S(=O)(=O)c2ccccc2)c(N)[nH]c1=O	35	9	10	-5
Cc1cccc(C)c1N(C(=O)c1ccco1)C(C(=O)NC1CCCC1)c1ccncc1 (centres undefined)	.	0	.	-3
Cc1ccc(C)c(NC(=O)COC(=O)CNC(=O)c2ccccc2Cl)c1	3	-2	1	-3
CCOC(=O)N1CCN(C(=O)C2CCN(CC3CCCCC3)CC2)CC1	-2	0	-3	-15
Cc1ccc2oc(-c3ccc(NC(=O)c4ccc5c(c4)OCO5)cc3)nc2c1	-10	2	67*	-5
C=CCNC(=O)/C(C#N)=C/c1c(N2CCN(c3ccc(OC)cc3)CC2)nc2c(C)cccn2c1=O	.	?	.	-12
COc1ccc(-n2nc(C(=O)NCC(=O)NCC3CCCO3)c3ccccc3c2=O)c(OC)c1 (centres undefined)	2	?	-2	-5
O=C(O)CCCN1C(=O)C2C3CC(C2C1=O)C1C(c2ccccc2)c2sc(=O)[nH]c2SC31 (centres undefined)	15	8	14	-4
CCOc1cc(C2C(C#N)=C(N)OC(C)=C2C(C)=O)cc(Br)c1O (centres undefined)	1	19*	1	-4
Cc1cccn2c(=O)c3cc(C(=O)NC4CCCC4)c(=N)n(CCCN4CCOCC4)c3nc12	.	175*	.	16
CCCn1c(=NC(=O)c2ccco2)c(C(=O)OCC)cc2c(=O)n3ccccc3nc21	56*	116*	19	.
CCSc1n[nH]c2nc3c(c(=O)n12)C1(CCCC1)Cc1ccccc1-3	62*	12	22	-5
CCn1c(C)cc2c(c1=O)C(c1ccccc1)C(C(=O)OC)=C(N)O2 (centres undefined)	1	42*	-2	-3
SMILES	Runt-SMMHC FRET	RanGTP-Imp inh	Runt-CBFb FRET	CaV13 FRET inh
COc1cccc2[nH]c(-c3ccccn3)nc12	.	.	.	-4
CCc1nnc(NS(=O)(=O)c2ccc(N/C=C/C(=O)c3ccc(OC)cc3)cc2)s1	50*	3	11	-5
N#C/C(=C(/O)COC(=O)CCc1ccc(S(=O)(=O)N2CCOCC2)cc1)c1nc2ccccc2[nH]1	49	29*	13	.
COC(=O)C1=C(C)N(Cc2ccccc2C(F)(F)F)C(=NCc2ccc3c(c2)OCO3)NC1c1ccc(Cl)cc1 (centres undefined)	.	.	.	-3
Cc1ccc(-n2c(C)nc3c(cnn3-c3ccc(F)cc3)c2=O)cc1C	-2	-3	-4	-5
CC(C)n1c(=NC(=O)c2ccco2)c(C#N)cc2c(=O)n3ccccc3cc21	83*	107*	5	.
Cc1cccn2c(=O)c3cc(C(=O)NC(C)C)c(=N)n(Cc4ccncc4)c3nc12	62*	+	18	.
Fc1cc(F)c(F)c(SCn2cc(Br)cn2)c1F	.	.	.	-6
COc1ccc(CCN2C(=O)CCC2(C)c2nnnn2Cc2ccccc2)cc1OC (centres undefined)	.	.	.	-7
Cc1ccc(C)c(N2CCN(C(=O)c3ccc4nc(-c5ccco5)c(-c5ccco5)nc4c3)CC2)c1	-2	52*	-3	-4
COC(=O)C1=CN(C2CC2)C=C(C(=O)OC)C1c1ccc(C(=O)OC)cc1	60*	52*	107*	-5
O=[N+]([O-])c1ccc(N=Cc2sc3ccccc3c2O)cc1	105*	37*	40	-16
Cc1cc(OCC(=O)NNC(=O)c2cccs2)ccc1Br	.	0	.	-3
N#C/C(=C(/O)COC(=O)c1ccc(Cl)c(S(=O)(=O)N2CCOCC2)c1)c1nc2ccccc2[nH]1	6	3	3	-3
CCCCn1nc(NC(=O)CC(C)C)c2cc3cc(OC)ccc3nc21	.	84*	.	4
CCCCCCc1cc2cc(-c3nnc(-c4cc(OC)c(OC)c(OC)c4)o3)c(=O)oc2cc1O	75*	139*	123*	.
O=c1[nH]c(Nc2ccc(F)cc2)cc2ccccc12	15	54*	13	0
Cc1ccc(-c2ccc(NC(=O)C3C4C=CC(C4)C3C(=O)O)cc2)o1 (centres undefined)	5	30*	8	-3
Cc1cccc(CN2CCc3c(OCC(=O)N4CCCc5ccccc54)cccc3C2=O)c1	2	22*	-4	-6
CCOC(=O)c1c(N)n(C2CC(C)(C)NC(C)(C)C2)c2nc3ccccc3nc12	94*	?	50	.
N#CCCCc1cn(-c2nc3ccccc3s2)nn1	.	.	.	-9
CCCCN(CCCC)c1nc2ccccc2nc1NS(=O)(=O)c1ccc(NC(C)=O)cc1	70*	3	20	-2
O=Cc1ccc(O)c2ncccc12	74*	9	43	.
COCCNC(=O)C1(C)CCCN(C(=O)c2ccccc2)C1 (centres undefined)	.	.	.	-5
CN(Cc1ccc(Cl)c(Cl)c1)C(C(=O)NCc1ccccc1)c1ccc(C(F)(F)F)cc1 (centres undefined)	.	.	.	-9
SMILES	Runt-SMMHC FRET	RanGTP-Imp inh	Runt-CBFb FRET	CaV13 FRET inh
CCOc1ccc(/C=C(\C(=O)O)c2ccc(S(=O)(=O)N3CCOCC3)s2)cc1OC	69*	104*	15	-3
COc1ccc(Nc2cc(Cl)nc(N)n2)cc1OC	6	18*	2	-4
CCOc1cc(/C=C2\CCCc3c2nc2ccccc2c3C(=O)O)ccc1OC	.	47*	.	5
Oc1ccc(-c2[nH]ncc2-c2ccc(Cl)cc2)c(O)c1	-8	-3	0	-5
COC(=O)c1ccc(-c2sc3nc(N4CCOCC4)c4c(c3c2N)CC(C)(C)OC4)o1	-24	24*	-2	-6
O=C(CN1CCN(S(=O)(=O)c2ccccc2F)CC1)NC1CCCC1	6	8	-2	-3
COC(=O)C1=CNC=C(C(=O)OC)C1c1ccc(Cl)cc1	83*	4	38	-5
O=C(O)c1ccc(S(=O)(=O)Nc2cccc(CP(=O)(c3ccccc3)c3ccccc3)c2)cc1	-2	-5	1	-5
